Data on three molecules can be found in paper PMC4962910 (Nature cell biology, 2014).

The Kd is the equilibrium constant for the complex coming apart. A lower Kd goes with higher affinity.

Non-standard residues stand in square brackets, D forms with d. Residues, ends and D or L forms follow the SMILES beside them. No end group written: not given here. pT = C[C@@H](OP(=O)(O)O)[C@H](N)C(=O)O; pS = N[C@@H](COP(=O)(O)O)C(=O)O

In one assay the target is T1, NBS1 (Homo sapiens, UniProt O60934).
T1 sequence (O60934 1-382 limits assumed): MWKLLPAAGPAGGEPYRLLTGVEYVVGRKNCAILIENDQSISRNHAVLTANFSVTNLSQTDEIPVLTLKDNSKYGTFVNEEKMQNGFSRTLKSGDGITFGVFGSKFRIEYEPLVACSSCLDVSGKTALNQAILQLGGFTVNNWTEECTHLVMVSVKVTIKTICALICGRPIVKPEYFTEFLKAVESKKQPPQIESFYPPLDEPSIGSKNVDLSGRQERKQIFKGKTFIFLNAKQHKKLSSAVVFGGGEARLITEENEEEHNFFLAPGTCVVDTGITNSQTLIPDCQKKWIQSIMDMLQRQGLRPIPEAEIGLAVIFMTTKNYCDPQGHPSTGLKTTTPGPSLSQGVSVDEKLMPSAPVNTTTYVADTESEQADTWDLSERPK
Kind of assay: Isothermal titration calorimetry. The assay is classed as binding. (In general: ITC needs no label: the signal is the heat of the interaction.)

Assay [1] has as its system NBS1-GFP positive nucleoli. In kind it is cell-based. To be noted: PARP inhibition (Supplementary Fig. 6c). Summed up: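 U2OS cells stably expressing NBS1-GFP (U2OS-NBS1-GFP2) were grown in DME with 10 % fetal bovine serum, penicillin and streptomycin. Medium was supplemented with the PARP inhibitor veliparib (ABT888) for 1 h. Each cell was scored manually as positive or negative by visual presence of GFP signal within nucleoli.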

In assay [2] the target is NBS1 N-terminal FHA-BRCT region (sample of the ITC) (human). Kind of assay: ITC.

As to `CC(C)[C@H](NC(=O)[C@H](CC(=O)O)NC(=O)[C@@H](NC(=O)[C@H](CCC(=O)O)NC(=O)[C@H](CC(=O)O)NC(=O)[C@H](COP(=O)(O)O)NC(=O)[C@H](CO)NC(=O)[C@H](CO)NC(=O)[C@@H](N)CO)[C@@H](C)OP(=O)(O)O)C(=O)N[C@@H](CCC(=O)O)C(=O)O` [SDET] (H-SSS[pS]DE[pT]DVE-OH), on NBS1, the dissociation constant (Kd) is ~1000 nM.
Take `C[C@]1(c2nc3c(C(N)=O)cccc3[nH]2)CCCN1` [PARP inhibition, Veliparib]: the “number of cells with NBS1-GFP positive nucleoli” value in assay [1] is “small but reproducible decrease”.
Turning to SSS[pS]DE[pT]DVE [Treacle SDET phosphopeptide (SSSpSDEpTDVE)], the Kd in assay [2] worked out at 1000 nM.
